These results are taken from ChEMBL document CHEMBL1158041, “Diterpenoids, norditerpenoids, and secosteroids from the Formosan soft coral Cespitularia hypotentaculata” (2006).

Converted amounts (≈) assume the structure as drawn.

One test has as its system HT-29. The experiment in a line: Cytotoxicity against human HT-29. The test is classed as functional. Put shortly: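 HT-29 human colon cells obtained from the American Type Culture Collection; cytotoxicity reported as ED50 in µg/mL.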
For another test, the system named is P388. Put plainly: Cytotoxicity against mouse P388. The test is classed as functional. Put shortly:
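Murine P-388 leukemia cells were a gift from an academic laboratory; cytotoxicity reported as ED50 in µg/mL.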

Setting [1] is: read-out: ED50 (the source's name).

As for `C=C1CC[C@@H]2CCC3=C(C(=O)[C@H](C3=O)/C(C)=C/[C@@H](OC(C)=O)C1)C2(C)C`, the Activity result in the test on HT-29 and in the test on P388 was “Not toxic” in each case.

In the case of `C=C1CC[C@@H]2O[C@@]2(C)CC[C@@H]2/C(=C/C=C/C(C)C)C(=O)OC[C@@H]12`, the Activity entry in the test on HT-29 and in the test with P388 was “Not toxic” each time.

For `C=C1CC[C@@H]2CCC3=C(C(=O)[C@H](C3=O)/C(C)=C/[C@@H](O)C1)C2(C)C`, the Activity entry with HT-29 and in the test on P388 was “Not toxic” throughout.

Turning to `C=C1CC[C@@H]2CCC3=C(C2(C)C)[C@@](OC)(C/C(C)=C/[C@@H](O)C1)OC3=O`, the Activity result in the test with HT-29 and in the test on P388 was “Not toxic” throughout.

`C=C1CC[C@@H]2CCC3=C(C(=O)[C@H]([C@H]3O)[C@@]3(C)O[C@@H]3[C@@H](O)C1)C2(C)C`: the Activity entry with HT-29 and in the test on P388 was “Not toxic” each time.

Take `C=C1CC[C@@H]2CC[C@H](OC(=O)C/C(C)=C/[C@@H](O)C1)C(=O)C2(C)C`: the Activity entry in the test on HT-29 and in the test with P388 was “Not toxic” in each case.

As for `C=C1CC[C@@H]2CC[C@@H](O)[C@@](O)(C(=O)C/C(C)=C/[C@@H](O)C1)C2(C)C`, the Activity result with HT-29 and with P388 was “Not toxic” each time.

With `C=C1CC[C@@H]2CCC3=C([C@@H](C/C(C)=C/[C@@H](O)C1)OC3=O)C2(C)C` [CESPITULARIN O], the Activity entry in the test on HT-29 was “Not toxic”. Besides, the EC50 with P388 (setting [1]) was found to be 3.4 µg/mL (≈ 10.7 µM).

Take `CC(C)CCC[C@@H](C)[C@H]1CC[C@@H]([C@@H]2C[C@H]3O[C@]34C[C@@H](O)CC[C@]4(C)C2=O)[C@]1(C)CCO`: the EC50 with HT-29 (setting [1]) was 1 µg/mL (≈ 2.3 µM). Also, in the test on P388, the Activity result is “Not toxic”.

On to `CC(C)[C@@H](C)[C@@]1(C)C[C@@H]1[C@@H](C)[C@H]1CC[C@@H]([C@@H]2C[C@H]3O[C@]34C[C@@H](O)CC[C@]4(C)C2=O)[C@]1(C)CCO`, for which the Activity entry with HT-29 and in the test on P388 was “Not toxic” throughout.

On to `C=C1CC[C@@H]2CC[C@H](O)[C@@](O)(C(=O)C/C(C)=C/[C@@H](O)C1)C2(C)C`, for which the Activity result in the test on HT-29 and in the test with P388 was “Not toxic” each time.

`C=C1CC[C@@H]2CCC3=C(C(=O)[C@@H](/C(C)=C/[C@@H](OC(C)=O)C1)[C@H]3O)C2(C)C`: the Activity result in the test on HT-29 and in the test with P388 was “Not toxic” each time.
